In the library only some 2.6% were active in any assay of this set; here they are far more common.
SENP1 inh = blocks the human SENP1 SUMO protease catalytic domain. Q9P0U3. recombinant SENP1 catalytic domain, CyPet-SUMO1-YPet FRET cleavage. inhibition, % at 10 µM. 0.21% of 360,000 active. AID 624204;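 active = inhibition at least 30% at 10 µM, raw YFP signal under a set limit, fluorescence ratio 0.5 to 1.5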;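 note: 0% = enzyme with DMSO and 100% = no enzyme wells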
Target sequence (Q9P0U3 419-644 limits assumed): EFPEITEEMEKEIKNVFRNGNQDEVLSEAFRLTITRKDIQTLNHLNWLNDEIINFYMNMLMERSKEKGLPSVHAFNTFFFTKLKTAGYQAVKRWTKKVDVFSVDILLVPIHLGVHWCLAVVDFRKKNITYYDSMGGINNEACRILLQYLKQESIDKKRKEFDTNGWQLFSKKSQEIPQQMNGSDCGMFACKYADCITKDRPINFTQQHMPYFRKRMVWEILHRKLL
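Assay system: hSENP1 catalytic domain, recombinant. Amount: SENP1 enzyme, 20 pM final. Schedule: 50 min reaction, RT, dark. Technique: FRET, CFP and YFP emission. Control set: no-enzyme wells low, DMSO-plus-enzyme wells high control.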
SENP8 block-1 = inhibitors of human SENP8 protease | recombinant SENP8, Nedd8 substrate fluorescence | inhibition, % at 20 µM | 0.64% of 360,000 active | AID 602440; in the data active = inhibition mostly above about 40%, no sharp cut-off; inactive = mostly below about 27%
Target sequence (Q96LD8 whole entry, looked up): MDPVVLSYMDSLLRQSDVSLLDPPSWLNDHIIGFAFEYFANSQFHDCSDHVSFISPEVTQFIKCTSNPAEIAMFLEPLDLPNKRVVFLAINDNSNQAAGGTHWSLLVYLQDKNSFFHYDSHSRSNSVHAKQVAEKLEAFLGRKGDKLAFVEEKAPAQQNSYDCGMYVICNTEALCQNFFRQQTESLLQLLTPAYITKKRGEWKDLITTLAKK
UCH37 DUB inh = human UCH37 deubiquitinating enzyme inhibition; Q9Y5K5; purified proteasome/UCH37, Ub-AMC cleavage fluorescence; inhibition, % (no concentration beside the values); 0.33% of 330,000 active; AID 588478;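 active = mean inhibition over replicate wells above about 20%, limit read from the data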;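 note: 0% = compound-free wells with enzyme and 100% = wells lacking proteasome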
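Test system – human UCH37 enzyme supplied as purified proteasome complex · Incubation – 30 min preincubation with enzyme, 25 min cleavage at room temperature · Detection – AMC fluorescence from Ub-AMC cleavage, excitation 355 nm, emission 460 nm · Benchmarks – no-proteasome wells (full inhibition) and compound-free wells (no inhibition)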
SENP7 inh = inhibitors of human SENP7 protease. 1.5% of 330,000 active. AID 434973. recombinant SENP7, Z-RLRGG-aminoluciferin luminescence, 40 min. Q9BQF6. inhibition, % at 5 µM;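 active = inhibition above about 50% at the single test dose, limit read from the data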;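 note: plate controls were DMSO with enzyme for no effect and no enzyme buffer wells for full effect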
SENP8 block-2 = blocks the human protease SENP8. purified SENP8, Z-RLRGG-aminoluciferin cleavage, luminescence. inhibition, % at 10 µM. 1.2% of 330,000 active. Q96LD8; in the data active = inhibition above about 50%
SENP6 inh = blocks the human protease SENP6 | Q9GZR1 | Recombinant SENP6 catalytic domain, aminoluciferin luminescence | inhibition, % at 10 µM | 1.8% of 330,000 active | AID 2599;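 active = inhibition above about 50% at the single tested dose, limit read from the data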;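 note: plate controls were DMSO wells with enzyme for no effect and DMSO wells lacking enzyme for full effect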
An asterisk follows results filed as active; x = not tested or not shown.

SMILES	SENP1 inh	SENP8 block-1	UCH37 DUB inh	SENP7 inh	SENP8 block-2	SENP6 inh
Cc1ccc(C(=O)Nc2nc3ccc(S(C)(=O)=O)cc3s2)cc1C	1	-38	-1	6	9	3
COc1ccc(OC)c(Nc2nc(-c3sc(NC(=O)c4ccccc4)nc3C)cs2)c1	x	x	x	53*	52*	67*
O=[N+]([O-])c1ccccc1-c1cc(-c2ccccc2O)n[nH]1	0	10	3	14	36	61*
Cn1c(O)c(C=Nc2ccc(N3CCOCC3)cc2)c(=O)n(C)c1=S	56	10	34*	x	x	x
Cc1nc2ccc3nc(NC(=O)C4COc5ccccc5O4)sc3c2s1 (centres undefined)	-3	-4	-1	-13	-14	-13
Oc1c(Br)cc(C=NNC(=S)NCc2ccco2)cc1Br	x	x	-34	x	x	x
O=C(Nc1ccc2ccccc2n1)Nc1ccccc1F	-1	14	-3	5	-2	-9
CCS(=O)(=O)c1nn2c(N)c(/C=C3/C=CC(=O)C(OC)=C3)c(=O)nc2s1	-24	-32	22*	-3	-6	8
COc1ncccc1C(=O)N1CCCC(C(=O)c2cc(F)ccc2F)C1 (centres undefined)	1	12	5	-3	0	-3
Cc1cccc(NC2=C/C(=N/S(=O)(=O)c3cccs3)c3ccccc3C2=O)c1	4	103*	x	x	x	x
COc1ccccc1N1CCN(C(c2ccc(N(C)C)cc2)c2nnnn2CCc2ccccc2)CC1 (centres undefined)	-1	47*	6	-6	-3	-4
CCN(CC)S(=O)(=O)c1cccc(C(=O)NN=C2CCCC(=O)C2)c1	x	x	7	x	x	x
CCc1ccc2nc(N3C(=O)C(O)=C(C(=O)c4ccco4)C3c3cccs3)sc2c1 (centres undefined)	-18	-114	x	38	30	55*
O=C1C(Nc2ccc(O)cc2)=C/C(=N/S(=O)(=O)c2cccs2)c2ccccc21	-1	83*	x	x	x	x
O=C1C(Cl)=C(NCCN2CCCCC2)C(=O)c2ccccc21	1	76*	41*	20	30	37
O=C(NCCNc1ccc2ccccc2c1)c1cccn2c(=O)c3sccc3nc12	x	x	x	23	23	56*
COc1ccc(/C=C\c2nc(=O)c3ccccc3o2)cc1	-4	-126	x	63*	66*	72*
COc1cc(OC)c(C(=O)O/N=C(\N)c2ccccc2)cc1OC	2	-16	4	2	5	-27
CC(C)Sc1ccc(C(=O)Nc2ccc(F)cc2F)cn1	0	10	5	68*	56*	70*
COc1cc(-c2noc(-c3cccc(Cl)c3)n2)cc(OC)c1OC	1	13	2	2	-2	-4
Cc1cc([N+](=O)[O-])ccc1NCc1ccccc1[N+](=O)[O-]	0	16	4	3	6	-9
CC(=NNC(=O)C1CC1)c1cccs1	x	x	-2	x	x	x
Cc1ccc(C(=O)c2c3ccccc3[n+]([O-])n2CCC(=O)O)cc1	0	-24	1	-5	1	-4
COc1ccc2c(c1)C(C)=CC(C)(C)N2S(=O)(=O)c1ccc(C)cc1	-2	2	23*	4	2	-3
CC(=NNC(=O)c1cc(-c2ccncc2)nc2ccccc12)c1ccc(N2CCOCC2)cc1	x	x	-1	x	x	x
SMILES	SENP1 inh	SENP8 block-1	UCH37 DUB inh	SENP7 inh	SENP8 block-2	SENP6 inh
Cc1ccc(-c2nnc(/C=C/c3ccccc3)o2)cc1	3	-391	-8	-2	42	76*
Oc1ccc2ccccc2c1N=Nc1ccccn1	11	41*	4	-5	15	23
O=C(COC(=O)C1CC(O)CN1S(=O)(=O)c1ccccc1[N+](=O)[O-])Nc1ccc2ccccc2c1 (centres undefined)	x	x	1	x	x	x
NC(=O)c1c(NC(=O)c2ccncc2)sc2c1CCCC2	0	1	2	-6	-8	-8
O=C(O)C(Cc1ccccc1)N1C(=O)/C(=C/c2cccs2)SC1=S (centres undefined)	-3	41*	6	11	2	-7
O=C(CCC(=O)Nc1ccc(Br)cc1)NN=Cc1ccccc1F	x	x	2	x	x	x
CCN(CC)c1ccc2c(-c3ccc(S(=O)(=O)O)cc3S(=O)(=O)[O-])c3ccc(=[N+](CC)CC)cc-3oc2c1	34*	17	13	9	32	14
